ChEMBL document CHEMBL4028836, “Optimization of M4 positive allosteric modulators (PAMs): The discovery of VU0476406, a non-human primate in vivo tool compound for translational pharmacology” (Bioorg Med Chem Lett, 2017)

How the values were obtained:
[1] = biological target: T1, Muscarinic acetylcholine receptor M4 (Homo sapiens, UniProt P08173); assay: Positive allosteric modulation of human M4 receptor expressed in CHO cells coexpressing Gqi5 assessed as increase in acetylcholine-induced calcium mobilization; type: functional, cell-based; conditions: read-out: EC50
T1 sequence (P08173 whole entry): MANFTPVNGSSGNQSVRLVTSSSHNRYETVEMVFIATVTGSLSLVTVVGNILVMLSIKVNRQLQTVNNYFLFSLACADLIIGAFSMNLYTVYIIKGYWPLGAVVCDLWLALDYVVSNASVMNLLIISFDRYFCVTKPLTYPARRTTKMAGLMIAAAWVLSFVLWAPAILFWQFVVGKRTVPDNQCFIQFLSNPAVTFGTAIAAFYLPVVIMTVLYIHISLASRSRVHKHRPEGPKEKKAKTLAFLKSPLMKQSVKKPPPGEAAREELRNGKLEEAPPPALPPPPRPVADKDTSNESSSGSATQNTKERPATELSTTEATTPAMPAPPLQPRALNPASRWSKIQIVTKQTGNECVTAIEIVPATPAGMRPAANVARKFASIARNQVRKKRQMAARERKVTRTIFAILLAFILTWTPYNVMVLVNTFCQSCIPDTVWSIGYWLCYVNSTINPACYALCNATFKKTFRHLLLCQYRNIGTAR
How it was run: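 Calcium mobilization in CHO cells expressing hM4 with Gqi5. Compound added in presence of a fixed EC20 concentration of acetylcholine. Values are means of three independent experiments, each run in triplicate.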

[2] = biological target: Muscarinic acetylcholine receptor M4 (Rattus norvegicus, UniProt P08485); assay: Positive allosteric modulation of rat M4 receptor assessed as increase in acetylcholine-induced calcium mobilization; type: functional
How it was run: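 M4 PAM concentration-response curves measured by calcium mobilization at the stated species' receptor. Potency reported as EC50/pEC50 and efficacy as % of acetylcholine maximum.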

[3] = biological target: Muscarinic acetylcholine receptor M2 (Homo sapiens, UniProt P08172); assay: Activity at human M2 receptor
[4] = system: Salmonella typhimurium; assay: Mutagenicity in Salmonella typhimurium TA98 by mini-Ames test; type: toxicity; conditions: salmonella enterica subsp. enterica serovar typhimurium
How it was run: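 Mini-Ames mutagenicity assay in Salmonella typhimurium strains TA98 and TA100, run with and without S9 metabolic activation.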

[5] = Oral bioavailability in rat at 10 mg/kg; type: ADME, organism-based; conditions: in vivo
How it was run: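 Rat oral bioavailability from a 10 mg/kg solution dose. Separately, the HCl salt was dosed as a suspension.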

[6] = Ratio of unbound brain to plasma concentration in dog at 3 mg/kg, iv or po at 2 hrs post dose; type: ADME, organism-based, Canis lupus familiaris
How it was run: (§1)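 CNS penetration in dog by terminal study at 2.0 hr. Brain:plasma Kp, Kp,uu and unbound CSF:plasma ratio determined.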

[7] = Ratio of unbound CSF to plasma concentration in dog at 3 mg/kg, iv or po at 2 hrs post dose; type: ADME, organism-based, Canis lupus familiaris; how it was run: as §1
[8] = Drug metabolism in rat cryopreserved hepatocytes assessed as metabolite M3 formation; type: ADME, cell-based, Hepatocyte
[9] = Drug metabolism in rat cryopreserved hepatocytes assessed as metabolite M4 formation; type: ADME, cell-based, Hepatocyte
[10] = Drug metabolism in human cryopreserved hepatocytes assessed as metabolite M4 formation; type: ADME, cell-based, Hepatocyte
[11] = Drug metabolism in cynomolgus monkey cryopreserved hepatocytes assessed as metabolite M5 formation; type: ADME, cell-based, Macaca fascicularis, Hepatocyte
[12] = Drug metabolism in human cryopreserved hepatocytes assessed as metabolite M5 formation; type: ADME, cell-based, Hepatocyte
[13] = Drug metabolism in human cryopreserved hepatocytes assessed as metabolite M8 formation; type: ADME, cell-based, Hepatocyte

Chain of Muscarinic acetylcholine receptor M4 (Rattus norvegicus, UniProt P08485) (P08485 whole entry): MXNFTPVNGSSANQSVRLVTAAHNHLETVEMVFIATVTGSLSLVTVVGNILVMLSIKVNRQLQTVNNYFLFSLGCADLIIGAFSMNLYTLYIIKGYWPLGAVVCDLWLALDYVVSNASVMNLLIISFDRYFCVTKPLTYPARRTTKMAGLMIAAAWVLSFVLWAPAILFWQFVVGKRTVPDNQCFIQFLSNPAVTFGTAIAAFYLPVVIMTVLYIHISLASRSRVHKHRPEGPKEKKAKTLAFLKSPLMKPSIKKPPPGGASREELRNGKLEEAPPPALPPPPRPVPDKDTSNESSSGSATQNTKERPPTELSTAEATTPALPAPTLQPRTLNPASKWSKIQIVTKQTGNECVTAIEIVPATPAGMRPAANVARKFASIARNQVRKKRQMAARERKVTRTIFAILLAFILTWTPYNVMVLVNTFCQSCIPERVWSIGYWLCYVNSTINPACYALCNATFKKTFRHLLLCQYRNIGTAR
Chain of Muscarinic acetylcholine receptor M2 (P08172 whole entry): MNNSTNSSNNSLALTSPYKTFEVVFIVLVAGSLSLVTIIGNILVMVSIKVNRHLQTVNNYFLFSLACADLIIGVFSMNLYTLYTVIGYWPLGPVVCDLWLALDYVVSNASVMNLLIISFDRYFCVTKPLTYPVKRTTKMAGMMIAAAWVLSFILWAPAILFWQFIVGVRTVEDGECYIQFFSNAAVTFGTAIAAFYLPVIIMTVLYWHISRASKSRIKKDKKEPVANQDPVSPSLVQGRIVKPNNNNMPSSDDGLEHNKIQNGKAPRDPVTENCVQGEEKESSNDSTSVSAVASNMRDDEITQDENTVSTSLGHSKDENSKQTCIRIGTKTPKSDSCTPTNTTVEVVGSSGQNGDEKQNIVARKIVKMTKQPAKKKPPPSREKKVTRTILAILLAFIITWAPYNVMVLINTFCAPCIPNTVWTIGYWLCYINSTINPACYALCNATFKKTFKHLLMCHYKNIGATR

- EC50 [1]: 0.091 µM
- EC50 ([2]; read-out: EC50): 0.0135 µM
- EC50 ([2]; read-out: pEC50 (converted)): 0.0117 µM
- EC50 [3]: > 30 µM
- bioavailability [5]: 61%
- K(p,uu,brain) [6]: 2.6
- Kp uu at 2 h [7]: 4.8
- Drug metabolism [8]: Metabolite_Detected
- Drug metabolism [9]: Metabolite_Detected
- Drug metabolism [10]: Metabolite_Detected
- Drug metabolism [11]: Metabolite_Detected
- Drug metabolism [12]: Metabolite_Detected
- Drug metabolism [13]: Metabolite_Detected
SMILES: Cc1nnc2sc(C(=O)NCc3ccc(-c4cccnc4F)cc3)c(N)c2c1C
- Activity [4]: Non-Toxic
